From paper PMC9067284 (RSC Advances, 2019) come the findings set out here.

Experiment [1] concerns the target T1, PDK3 (Homo sapiens, UniProt Q15120). The experiment can be described thus: Fluorescence quenching binding study with purified PDK3. The gist of the method: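 Intrinsic tryptophan fluorescence quenching of refolded His-tagged human PDK3 (4 μM) at 25 ± 0.1 °C in 50 mM Tris pH 8.0. Test compounds come from 10–30 mM DMSO stocks and are titrated at 0.1–4.0 μM or 2–12 μM. Excitation 280 nm, emission 300–400 nm, blank subtracted, triplicates averaged. Ka and number of sites come from a modified Stern–Volmer plot.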

Experiment [2] concerns the target T1, PDK3. As to the kind of experiment: Isothermal titration calorimetry of PDK3 with EA. The format is binding. As to conditions: ITC, 25 °C, four-site model. Summed up:
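VP-ITC at 25 °C with PDK3 (30 μM) in the cell and 1% v/v DMSO added to the protein. Test compound is injected from the syringe: a 2 μl first injection, then 10 μl injections at 300 s intervals, stirring at 320 rpm. Heat of dilution is subtracted. The isotherm is fitted to a four-set-of-sites model for Ka, n, ΔH and ΔS.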
(In general: ITC needs no label: the signal is the heat of the interaction.)

Experiment [3] has as its target T1, PDK3. The experiment can be described thus: Enzyme inhibition assay. The experiment is classed as biochemical. Summed up: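 Recombinant full-length human PDK3, His-tagged, expressed in E. coli BL21 Gold, purified from inclusion bodies by Ni-NTA and refolded by dialysis. Enzyme 5 μM with 200 μM ATP and test compound 0–30 μM, 15–20 min at 25 °C in 50 mM Tris, 100 mM NaCl, pH 8.0. Released phosphate read by malachite green at 620 nm against a 0.0–8 nmol phosphate standard curve. Triplicates, at least three independent experiments.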

In experiment [4] the test system is HepG2 cells. The experiment can be described thus: Cell proliferation MTT assay, HepG2. The format is cell-based. As to conditions: Homo sapiens, HepG2, 48 h, read-out: IC50, cell growth inhibition. Summed up: (§1)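 Cells at 37 °C, 5% CO2: A549 in F12K medium; HepG2 and HEK293 in DMEM with 10% heat-inactivated FBS and 1% penicillin-streptomycin; kept under 30 passages. Test compound at 0–250 μM for 48 h in 200 μl, then MTT with absorbance at 570 nm. Viability is given as % of untreated control and plotted against concentration. Doxorubicin is the positive control.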
In general terms: Tetrazolium assays rely on reduction of a dye to a coloured formazan, in cell work by metabolically active cells.

For experiment [5], the system named is A549 cells. The experiment can be described thus: Cell proliferation MTT assay, A549. The experiment is classed as cell-based. The note with it: Homo sapiens, A549, 48 h, read-out: IC50, cell growth inhibition. The gist of the method: as §1

Each structure is given as a SMILES string.

T1 sequence (Q15120 whole entry): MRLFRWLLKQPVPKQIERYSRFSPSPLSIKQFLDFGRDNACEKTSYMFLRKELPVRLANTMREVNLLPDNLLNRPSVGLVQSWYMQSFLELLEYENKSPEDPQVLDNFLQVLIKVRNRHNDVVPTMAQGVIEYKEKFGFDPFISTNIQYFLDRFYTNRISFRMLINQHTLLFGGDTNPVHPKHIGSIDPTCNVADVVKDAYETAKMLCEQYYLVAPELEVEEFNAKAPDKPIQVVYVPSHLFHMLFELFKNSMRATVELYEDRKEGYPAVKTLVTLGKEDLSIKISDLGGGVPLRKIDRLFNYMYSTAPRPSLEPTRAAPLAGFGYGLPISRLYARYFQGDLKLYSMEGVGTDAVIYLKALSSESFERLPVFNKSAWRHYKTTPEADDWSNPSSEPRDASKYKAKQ

For `CCC(C)(C)C(=O)O[C@H]1C[C@@H](C)C=C2C=C[C@H](C)[C@H](CC[C@@H]3C[C@@H](O)CC(=O)O3)[C@H]21` [Simvastatin, reference compound], in experiment [1], the equilibrium dissociation constant (Kd) was 2.59 µM.
The compound `CC1(C)O[C@H]2CC(=O)OC[C@]23[C@H]2CC[C@@]4(C)[C@H](c5ccoc5)OC(=O)[C@H]5O[C@]54[C@]2(C)C(=O)C[C@@H]13` [Limonin] yielded a Kd in experiment [1] of 0.0316 µM. This Kd lies about 82-fold lower than the previous one.
As to `COc1cc(C=O)ccc1O` [Vanillin], in experiment [1], the Kd is 5.62 µM.
Consider `COc1cc(CNC(=O)CCCC/C=C/C(C)C)ccc1O` [Capsaicin], for which the Kd in experiment [1] was 0.271 µM.
Turning to `O=c1oc2c(O)c(O)cc3c(=O)oc4c(O)c(O)cc1c4c23` [Ellagic acid], the Kd in experiment [1] was 0.00373 µM; in experiment [2] (Ka1 (association constant), site 1) it was 106 µM; in experiment [2] (Ka2 (association constant), site 2), 8.47 µM; in experiment [2] (Ka3 (association constant), site 3), 25.6 µM; in experiment [2] (Ka4 (association constant), site 4), 33.7 µM. For the same compound, the “ΔS1 (entropy change)” value in experiment [2] (site 1) was “ΔS1 = 9.13 cal mol^−1 deg^−1”. The “ΔS2 (entropy change)” value in experiment [2] (site 2) was “ΔS2 = −927 cal mol^−1 deg^−1”. The “ΔS3 (entropy change)” value in experiment [2] (site 3) was “ΔS3 = −1950 cal mol^−1 deg^−1”. In addition, the “ΔS4 (entropy change)” value in experiment [2] (site 4) is “ΔS4 = −2090 cal mol^−1 deg^−1”. Also, the IC50 in experiment [3] is around 5 µM; in experiment [4] it was 36.7 ± 3.22 µM; in experiment [5] it was 23.4 ± 1.33 µM.
For `CC(C)=CCCC(C)=CC=O` (mixture of isomers) [Citral], binding in experiment [1] was put at a Kd of 0.177 µM.
In experiment [1], `C[C@H]1[C@H](C)CC[C@]2(C(=O)O)CC[C@]3(C)C(=CC[C@@H]4[C@@]5(C)CC[C@H](O)C(C)(C)[C@@H]5CC[C@]43C)[C@H]12` [Ursolic acid] gave a Kd of 1.76 µM.

Usually Kd stands for the free concentration of one partner at which half of the binding sites on the other are occupied at equilibrium, for simple one-to-one binding. Read a high Kd as weaker binding. A word on the IC50: it is the concentration at which inhibition is half-maximal.
